The IC50 is the concentration that gives 50% inhibition. By Kd is commonly meant the concentration at which binding is half-saturated. High values mean lower affinity, low ones higher affinity.

Here are results for five compounds from PMC11840771 (ACS Omega, 2025).

In assay [1] the target is T1, HER2-TK (Homo sapiens, UniProt P04626). Briefly: SPR kinetic analysis of binding to immobilized HER2-TK. On the technique in general: SPR reads the build-up and loss of mass on a sensor chip optically.
T1 sequence (P04626 676-1255 limits assumed): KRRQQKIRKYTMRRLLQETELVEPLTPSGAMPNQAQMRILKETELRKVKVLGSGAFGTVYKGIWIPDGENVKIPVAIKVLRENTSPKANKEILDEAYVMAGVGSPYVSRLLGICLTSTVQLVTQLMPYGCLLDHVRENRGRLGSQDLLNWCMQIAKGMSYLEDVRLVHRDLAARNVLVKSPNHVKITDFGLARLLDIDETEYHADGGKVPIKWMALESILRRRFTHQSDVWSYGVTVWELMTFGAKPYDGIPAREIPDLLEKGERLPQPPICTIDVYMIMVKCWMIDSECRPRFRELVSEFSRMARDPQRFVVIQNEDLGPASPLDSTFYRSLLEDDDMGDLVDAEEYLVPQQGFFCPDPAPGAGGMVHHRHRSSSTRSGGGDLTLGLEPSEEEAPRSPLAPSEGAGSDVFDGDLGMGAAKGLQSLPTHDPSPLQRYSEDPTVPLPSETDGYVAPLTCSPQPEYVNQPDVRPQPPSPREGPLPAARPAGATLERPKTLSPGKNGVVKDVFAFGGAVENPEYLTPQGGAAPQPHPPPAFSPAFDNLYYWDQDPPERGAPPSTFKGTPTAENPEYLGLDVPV
Assay [2] has as its system SKOV3 (HER2-positive cell). Kind of assay: MTT cell viability assay, SKOV3. It is filed as cell-based, human. Conditions: read-out: cell inhibition IC50 SKOV3 (HER2-positive cell), 72 h, mean ± SD. In outline: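 SKOV3 cells grown in DMEM at 37 °C, 5% CO2, seeded at 1 × 10^4 cells/well and left 16 h. Test compound from DMSO stock (final DMSO ≤1%) was added in complete medium, 2-fold dilutions from 100 μM, for 72 h. MTT added for 3 h at 37 °C, formazan dissolved in DMSO, read at 550/590 nm. Triplicate; IC50 by nonlinear regression.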
(Tetrazolium dyes change colour on reduction, which living cells bring about.)

For assay [3], the target named is T1, HER2-TK. Briefly: HER2-TK inhibitory activity assay. It is filed as biochemical.
The mark [4] stands for this setting: SPR, PBS pH 7.4 with 5% DMSO, mean ± SD.

Read-outs that look alike come from different tables or passages of the source.

In the case of `CN(C)C/C=C/C(=O)Nc1cc2c(Nc3ccc(F)c(Cl)c3)ncnc2cc1O[C@H]1CCOC1` [Afatinib, reference compound], the kd in assay [1] (setting [4]) is 9.95 ± 0.16 10^–3/s. Also, the IC50 in assay [2] was determined as 8.4 ± 0.9 µM.
For `C=C(C)[C@@H]1CCC(C)=C[C@H]1c1c(O)cc(CCCCC)cc1O` [CBD, cannabidiol], binding in assay [1] was put at a Kd of 6.16 ± 0.25 µM. Further, the kd in assay [1] (setting [4]) is listed as 6.33 ± 0.06 10^–3/s. For the same compound, the results for the IC50 in assay [2] and in assay [3] were 13.8 ± 1.7 µM and 0.038 ± 0.002 µM, respectively.
`CCCCCc1cc(O)c(C/C=C(\C)CCC=C(C)C)c(O)c1` [CBG, cannabigerol] gave a dissociation constant Kd in assay [1] of 17.1 ± 0.8 µM. Further, the ka in assay [1] (setting [4]) is listed as 2.21 ± 0.11 10^2/(M·s). For the same compound, in assay [1] (setting [4]), the kd is listed as 3.77 ± 0.02 10^–3/s. Further, the kon in assay [1] (read-out: association rate constant (ka)) worked out at 221 M⁻¹ s⁻¹. Moreover, the half-maximal inhibitory concentration (IC50) in assay [2] came out at 16.6 ± 1 µM; in assay [3] it was 0.0247 ± 0.0026 µM.
`CCCCCc1cc(O)c2c(c1)OC(C)(C)c1ccc(C)cc1-2` [CBN, cannabinol] returned a dissociation constant (Kd) in assay [1] of 26 ± 2.97 µM. In addition, the kd is reported as 3.14 × 10^–3 s^–1 in assay [1] (SPR) and 3.14 ± 0.09 10^–3/s in assay [1] (setting [4]). The kon in assay [1] (pH 7.4, read-out: ka) worked out at 122 ± 11 M⁻¹ s⁻¹. The same compound came in with a half-maximal inhibitory concentration (IC50) in assay [3] of 0.0874 ± 0.0017 µM.
As to `CS(=O)(=O)CCNCc1ccc(-c2ccc3ncnc(Nc4ccc(OCc5cccc(F)c5)c(Cl)c4)c3c2)o1` [Lapatinib, reference compound], in assay [2], the half-inhibitory concentration (IC50) stood at 8 ± 1.4 µM.
